CHO parental Ca: signal in parental CHO cells, OX1R antagonist counter-screen; parental CHO-K1, ATP-induced calcium, Fluo-8 fluorescence; inhibition, % at 5.6 µM; 0.63% of 330,000 active; AID 463079;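 active = inhibition above that plate's mean sample inhibition plus 3 SD, cut at about 26% in these data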;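 note: 0% = ATP-challenged DMSO wells and 100% = DMSO wells without ATP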
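test system = CHO parental line | reagent = ATP stimulus | measured by = intracellular calcium via Fluo-8 no-wash fluorescent dye | control set = ATP and no-ATP DMSO wells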
GPR7 antagonist: antagonists of human GPR7 (neuropeptides B/W receptor 1); GPR7-expressing cells, fluorescence antagonist assay; inhibition, % at 4.4 µM; P48145; 1.1% of 290,000 active; in the data active = inhibition above about 16%, passing the limit was not always enough;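 note: cells stimulated with the agonist NPW; 0% = agonist with vehicle and 100% = vehicle without agonist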
Target sequence (P48145 whole entry, looked up): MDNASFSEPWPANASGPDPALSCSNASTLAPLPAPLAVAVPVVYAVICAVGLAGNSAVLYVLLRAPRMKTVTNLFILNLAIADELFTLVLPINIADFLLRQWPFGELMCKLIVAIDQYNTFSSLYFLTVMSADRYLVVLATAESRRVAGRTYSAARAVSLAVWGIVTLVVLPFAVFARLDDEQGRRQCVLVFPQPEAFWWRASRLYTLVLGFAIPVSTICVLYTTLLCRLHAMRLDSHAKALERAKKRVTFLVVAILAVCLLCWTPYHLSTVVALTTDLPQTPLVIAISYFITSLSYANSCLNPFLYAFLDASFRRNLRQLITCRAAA
OX1R antag-1: blocks the human orexin 1 receptor. O43613. CHO/OX1R cells, Fluo-8 calcium fluorescence, orexin A. inhibition, % at 5 µM. 0.43% of 330,000 active. AID 434989;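 active = inhibition above its plate's threshold, mean inhibition of all tested compounds on the plate plus 3 SD, cut at about 37% in these data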;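 note: 0% = orexin A challenge wells and 100% = SB-334867-A antagonist wells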
TAAR1 ag: agonists of human TAAR1; Q96RJ0; CHO RD-HGA16 TAAR1, Fluo-8 calcium fluorescence; vehicle wells 0%, saturating PEA agonist 100%; activation, % at 3 µM; 0.99% of 360,000 active;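 active = activation above the mean activation of all test compounds in the run plus 3 SD, cut at about 38% in these data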
Target sequence (Q96RJ0 whole entry, looked up): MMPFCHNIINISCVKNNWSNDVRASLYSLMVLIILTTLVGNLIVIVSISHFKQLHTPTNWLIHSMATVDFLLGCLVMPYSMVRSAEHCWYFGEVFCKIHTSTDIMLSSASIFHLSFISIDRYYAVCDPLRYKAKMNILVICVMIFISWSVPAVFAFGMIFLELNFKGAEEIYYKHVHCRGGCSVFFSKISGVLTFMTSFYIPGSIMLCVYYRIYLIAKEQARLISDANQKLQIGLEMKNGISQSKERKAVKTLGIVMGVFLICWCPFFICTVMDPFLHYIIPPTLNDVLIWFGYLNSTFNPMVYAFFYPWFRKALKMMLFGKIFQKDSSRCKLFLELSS
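Assay system: CHO-derived RD-HGA16 cells with stable Gα16 and human TAAR1; timing: 17-24 h seeding, 75 min 37 °C dye, 30 min RT; read-out: % activation from peak over basal fluorescence ratio, DMSO-to-PEA scaled; measured by: kinetic Fluo-8 calcium fluorescence; benchmarks: low control DMSO, high control PEA (EC100); doses: 3 µM single concentration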
OX1R antag-2: blocks the human orexin 1 receptor | O43613 | OX1R-expressing cells, FRET antagonist read-out | inhibition, % at 6.6 µM | 1.8% of 330,000 active; in the data active = inhibition mostly above about 38%, no sharp cut-off; inactive = mostly below about 40%;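 note: 0% = agonist challenge alone and 100% = reference antagonist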
TAAR1 antag: antagonists of human TAAR1 | Q96RJ0 | CHO RD-HGA16 TAAR1, Fluo-8 calcium fluorescence, antagonist | inhibition, % at 3 µM | 1.5% of 360,000 active | AID 624466;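 active = inhibition above a per-plate cutoff, the mean inhibition of test compounds on that plate plus 3 SD, cut at about 49% in these data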;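 note: 0% = DMSO plus EC80 beta-PEA response and 100% = DMSO alone without agonist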
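Test system: RD-HGA16 CHO cells with stable hTAAR1 and Gα16 / Probe or stimulus: EC80 β-phenethylamine stimulus / Times: seeding 17-24 h prior, 75-min 37 °C, 30-min RT dye loading / Detection: Fluo-8 calcium-sensitive fluorescence / Read-out basis: % inhibition scaled between DMSO and EC80 PEA controls / Repeats: singlicate, one well per test compound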
GPR7 antag conf: confirmation of human GPR7 antagonists; shares compounds with GPR7 antagonist; GPR7-expressing cells, calcium fluorescence antagonist mode; inhibition, % at 4.4 µM; 52% of 2,400 active; in the data active = inhibition above about 24%;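 note: stimulated with the GPR7 agonist NPW; 0% = agonist plus vehicle and 100% = vehicle alone without agonist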
MCHR1 antag: counter-screen for GPR7 antagonists: antagonists of human MCHR1. shares compounds with GPR7 antagonist. MCHR1-expressing cells, fluorescence antagonist assay. inhibition, % at 4.4 µM. 62% of 2,400 active; in the data active = inhibition above about 22%;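 note: 0% = vehicle with agonist and 100% = vehicle without agonist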
* hit, by the source's call. Hits are enriched below; roughly 4.5% of the tested compounds scored in any of these assays.

Results for CC1(C)C2CCC(C2)C1(C)NC(=O)CNCC1CCCCC1 (stereo unspecified) ?
CHO parental Ca: -13.8; GPR7 antagonist: 32.6*; OX1R antag-1: -20.0; TAAR1 ag: 11.0; OX1R antag-2: 15.9; TAAR1 antag: -12.7; GPR7 antag conf: 38.2*; MCHR1 antag: 22.3*

How did CC(C)C(=O)N1CCN(c2ccccc2NC(=O)c2ccc([N+](=O)[O-])o2)CC1 do in these assays?
CHO parental Ca: -22.2; GPR7 antagonist: 35.0*; OX1R antag-1: -23.8; TAAR1 ag: 4.2; OX1R antag-2: 61.2*; TAAR1 antag: 12.9; GPR7 antag conf: 27.6*; MCHR1 antag: 21.3

What do the screens show for `Cc1ccc2scc(CN3CCCC3)c2c1`?
CHO parental Ca: -14.9; OX1R antag-1: -6.3; TAAR1 ag: 23.3; OX1R antag-2: 5.5; TAAR1 antag: -3.4

Results for O=C(NCCCc1ccc(F)cc1)C1CCC(=O)N(CCCN2CCCC2=O)C1 (stereo unspecified) ?
CHO parental Ca: -6.3; GPR7 antagonist: 34.8*; OX1R antag-1: -32.9; TAAR1 ag: 1.2; OX1R antag-2: 9.0; TAAR1 antag: 3.7; GPR7 antag conf: -1.9; MCHR1 antag: 3.7

How did Cc1ccc(C(=O)NCCN2C3=NC[C@@H](Cc4ccccc4)N3C[C@H]2Cc2ccc(O)cc2)cc1Br do in these assays?
CHO parental Ca: -18.9; GPR7 antagonist: 49.1*; OX1R antag-1: -19.3; TAAR1 ag: 10.9; OX1R antag-2: 14.5; TAAR1 antag: 10.0; GPR7 antag conf: 53.1*; MCHR1 antag: 47.8*

Results for O=C1CCCCC1C(O)(C(=O)c1ccccc1)c1ccccc1 (stereo unspecified) ?
TAAR1 ag: -1.3; TAAR1 antag: -12.4

How did CCc1ccc(/C=C2/Sc3ccccc3N(CC(=O)NCCCOC)C2=O)cc1 do in these assays?
CHO parental Ca: -13.0; GPR7 antagonist: 6.5; OX1R antag-1: -6.0; OX1R antag-2: 17.7

What do the screens show for `CCCCCCOC(=O)C[N+](C)(C)CCOC1CC2CCC1(C)C2(C)C` (stereo unspecified)?
CHO parental Ca: 8.0; GPR7 antagonist: 31.5*; OX1R antag-1: 8.9; TAAR1 ag: 5.1; OX1R antag-2: 16.0; TAAR1 antag: -1.8; GPR7 antag conf: 65.3*; MCHR1 antag: 62.9*

Results for COc1cc(/C=C2\SC(=O)NC2=O)ccc1Oc1cnccn1 ?
CHO parental Ca: 7.5; GPR7 antagonist: -5.1; OX1R antag-1: 8.9; TAAR1 ag: -0.5; OX1R antag-2: 20.6; TAAR1 antag: -8.7

Results for Cc1ccc(NC(=O)c2nc(S(=O)(=O)Cc3ccccc3)ncc2Cl)cc1 ?
CHO parental Ca: 38.9*; GPR7 antagonist: 35.4*; OX1R antag-1: 37.6; TAAR1 ag: -3.0; OX1R antag-2: 11.5; TAAR1 antag: 28.2; GPR7 antag conf: 59.8*; MCHR1 antag: 98.3*

How did CCC1CCCCN1S(=O)(=O)c1ccc(-n2cnnn2)c(C)c1 (stereo unspecified) do in these assays?
CHO parental Ca: -5.6; GPR7 antagonist: -7.4; OX1R antag-1: -12.2; TAAR1 ag: 4.1; OX1R antag-2: 6.8; TAAR1 antag: -3.4

What do the screens show for `Nc1c(C(=O)c2ccccc2)sc(Nc2ccccc2)c1S(=O)(=O)c1ccccc1`?
CHO parental Ca: -9.1; GPR7 antagonist: 21.7*; OX1R antag-1: -18.9; TAAR1 ag: 9.3; OX1R antag-2: 26.4; TAAR1 antag: -22.1; GPR7 antag conf: -27.1; MCHR1 antag: -23.0

What do the screens show for `O=C(Nc1cccc(Cl)c1)Nc1cccc(Cl)c1`?
CHO parental Ca: 74.0*; GPR7 antagonist: 21.2*; OX1R antag-1: 38.6*; TAAR1 ag: 14.6; OX1R antag-2: 92.3*; TAAR1 antag: 42.1; GPR7 antag conf: 45.6*; MCHR1 antag: 64.1*

How did CN(C)CCNc1nc2sc3c(c2c(=O)n1Cc1ccccc1)CCCCC3 do in these assays?
GPR7 antagonist: 40.2*; TAAR1 ag: 25.4; TAAR1 antag: 15.5; GPR7 antag conf: 35.4*; MCHR1 antag: 58.0*

Results for O=S(=O)(NC1c2cccc3cccc(c23)C1N1CCNCC1)c1ccc(Cl)cc1 (stereo unspecified) ?
CHO parental Ca: -20.7; GPR7 antagonist: 48.8*; OX1R antag-1: -25.3; TAAR1 ag: 2.8; OX1R antag-2: 11.7; TAAR1 antag: 8.8; GPR7 antag conf: 47.6*; MCHR1 antag: 46.8*

What do the screens show for `COC(=O)CNC(c1ccccc1)c1cc(C)ccc1NC(=O)CNC(=O)OCc1ccccc1` (stereo unspecified)?
CHO parental Ca: -27.1; GPR7 antagonist: 39.0*; OX1R antag-1: -32.5; TAAR1 ag: -0.6; OX1R antag-2: 30.0; TAAR1 antag: 4.8; GPR7 antag conf: 29.1*; MCHR1 antag: 17.9

How did Cc1cccc2cc(CNCC3CCCO3)c(Cl)nc12 (stereo unspecified) do in these assays?
CHO parental Ca: -18.6; GPR7 antagonist: 22.1*; OX1R antag-1: -19.1; TAAR1 ag: -0.2; OX1R antag-2: 18.2; TAAR1 antag: -9.9; GPR7 antag conf: -3.0; MCHR1 antag: 6.9

What do the screens show for `CC(=O)c1cccc(OC(=O)c2cc(S(=O)(=O)N3CCOCC3)ccc2N2CCCC2)c1`?
CHO parental Ca: -24.1; OX1R antag-1: -38.7; TAAR1 ag: 2.1; OX1R antag-2: 9.9; TAAR1 antag: -6.0

Results for COc1ccc(NC(=O)Nc2cccc(OC)c2)cc1 ?
CHO parental Ca: 5.5; GPR7 antagonist: 2.7; OX1R antag-1: -9.7; TAAR1 ag: 2.3; OX1R antag-2: -0.4; TAAR1 antag: 8.3

Results for NC(=O)C1(N2CCCCC2)CCN(C(=O)c2cc(COc3c(F)cccc3F)on2)CC1 ?
TAAR1 ag: 6.9; TAAR1 antag: 1.1

Results for CCOc1cc(CNC(C)(C)CO)cc(Br)c1OCc1ccc(Cl)cc1Cl ?
CHO parental Ca: 18.1; GPR7 antagonist: 45.6*; OX1R antag-1: 14.6; TAAR1 ag: 17.4; OX1R antag-2: 7.6; TAAR1 antag: 11.8; GPR7 antag conf: 67.4*; MCHR1 antag: 77.8*

How did CC(=O)n1cc([C@H]2C=C(C(=O)N3CCN(Cc4ccccc4)CC3)O[C@@H](OCCCCO)C2)c2ccccc21 do in these assays?
CHO parental Ca: -23.6; GPR7 antagonist: 8.3; OX1R antag-1: -21.1; OX1R antag-2: 27.6

What do the screens show for `Cc1ccnc(NS(=O)(=O)c2ccc(NC(=O)C(C)(C)C)cc2)n1`?
CHO parental Ca: 0.4; GPR7 antagonist: -14.5; OX1R antag-1: -11.2; TAAR1 ag: 1.5; OX1R antag-2: 6.5; TAAR1 antag: -6.5

High-throughput results (PubChem BioAssay)
